DNA FID counter = displaces DNA intercalator in HCV helicase counter-screen. DNA fluorescent intercalator displacement, fluorescence. inhibition, % at 7.9 µM. actives 0.17% (n = 290,000); in the data active = inhibition above about 37%;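 note: higher means more ethidium bromide displaced from hairpin DNA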
ANO1 block = inhibitors of mouse TMEM16A calcium-activated chloride channel | HEK293 TMEM16A/YFP iodide influx fluorescence, ionomycin | normalized B-score (activity score, 25-100; higher = stronger inhibition) at 10 µM | actives 1.2% (n = 310,000) | AID 588511 | Q8BHY3;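 active = ratio plate-corrected score three or more library SD toward inhibition, starting fluorescence score within five deviations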;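 note: score derived from kinetic fluorescence span divided by baseline fluorescence per well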
Target sequence (Q8BHY3 whole entry, looked up): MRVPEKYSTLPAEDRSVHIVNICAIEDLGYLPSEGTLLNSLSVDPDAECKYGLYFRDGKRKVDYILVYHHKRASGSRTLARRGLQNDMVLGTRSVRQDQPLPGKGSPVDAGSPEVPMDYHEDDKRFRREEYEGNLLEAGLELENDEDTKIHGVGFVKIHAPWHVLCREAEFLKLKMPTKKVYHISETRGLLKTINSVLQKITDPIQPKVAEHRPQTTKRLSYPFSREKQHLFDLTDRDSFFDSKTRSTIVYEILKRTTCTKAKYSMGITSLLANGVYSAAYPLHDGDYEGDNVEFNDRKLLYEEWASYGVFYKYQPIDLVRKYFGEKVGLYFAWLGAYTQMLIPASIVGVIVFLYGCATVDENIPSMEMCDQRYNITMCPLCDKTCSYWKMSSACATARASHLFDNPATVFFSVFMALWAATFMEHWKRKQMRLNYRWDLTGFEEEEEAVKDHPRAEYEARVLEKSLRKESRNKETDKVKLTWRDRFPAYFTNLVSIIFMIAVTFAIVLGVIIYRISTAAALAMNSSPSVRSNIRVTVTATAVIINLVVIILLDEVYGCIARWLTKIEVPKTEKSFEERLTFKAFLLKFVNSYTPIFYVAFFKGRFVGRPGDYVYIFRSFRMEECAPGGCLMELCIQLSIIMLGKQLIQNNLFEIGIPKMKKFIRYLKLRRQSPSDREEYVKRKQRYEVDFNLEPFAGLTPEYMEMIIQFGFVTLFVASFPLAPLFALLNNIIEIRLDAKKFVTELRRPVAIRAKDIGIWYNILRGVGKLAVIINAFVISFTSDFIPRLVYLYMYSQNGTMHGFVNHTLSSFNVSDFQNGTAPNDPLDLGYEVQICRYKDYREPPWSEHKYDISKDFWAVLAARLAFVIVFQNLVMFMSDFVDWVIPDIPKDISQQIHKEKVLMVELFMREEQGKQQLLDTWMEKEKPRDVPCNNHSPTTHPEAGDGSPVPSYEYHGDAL
UBC13 inh = human UBC13 polyubiquitination inhibition. P61088. UBC13 polyubiquitin chain formation, TR-FRET. inhibition, % at 20 µM. actives 0.47% (n = 330,000). AID 485273; in the data active = inhibition above about 45%, passing the limit was not always enough
Apaf1 inhib = human Apaf-1 inhibition. O14727. reconstituted apoptosome caspase-3 activity, DEVD-Rh110 fluorescence. inhibition, % at 20 µM. actives 0.71% (n = 330,000). AID 489030; active = inhibition of at least 40% at 20 µM
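System: reconstituted apoptosome with Apaf-1, cytochrome c, caspase-9, procaspase-3, dATP; Signal: Rh110 fluorescence intensity; Schedule: 30 min compound preincubation, 50 min activation, room temperature; Reagent: cytochrome c trigger plus (Z-DEVD)2-Rh110 caspase-3 substrate.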
ANO1 activ = activators or potentiators of mouse TMEM16A chloride channel; HEK293 TMEM16A/YFP-H148Q/I152L, iodide quench fluorescence; stronger effect = lower value; actives 0.3% (n = 340,000); AID 623877; B-score at 10 µM;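 active = fluorescence-ratio B-score plate-corrected deviation score at least 3 library SD below zero, with starting fluorescence score within 5 deviations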;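 note: channel opened by trigger with iodide after compound preincubation; score built on the fluorescence ratio of max minus min over baseline; more negative score means more quench and so TMEM16A activation or potentiation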
Apaf-1 inh conf = Apaf-1 inhibition, single-dose confirmed | shares compounds with Apaf1 inhib | reconstituted apoptosome, caspase-3 DEVD-Rh110 fluorescence | inhibition, % at 20 µM | actives 25% (n = 1,800);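 active = mean inhibition of at least 40% at 20 µM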
Rh110 interf inh = interferes with Rh110 fluorescence, flagging false Apaf-1 inhibitors | activation (fluorescence interference), % at 20 µM | shares compounds with Apaf1 inhib | Rh110 fluorescence interference, quenched caspase reaction | 1,800 tested, under 10 active;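 active = signal rise of 40% or more at 20 µM, treated as a fluorescence artifact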
Fluor interf inh = Apaf-1 inhibitor counter-screen fluorescence artifact; 460 tested, under 10 active; shares compounds with Apaf1 inhib; IC50, µM; AID 588538; fluorescence interference counterscreen, Apaf-1 assay format; call rule not given here
Numbers stand for hits; 0 = inactive; - = not tested or not shown; ! = not active in a repeat. The list is not random: actives were taken first. Their share in the collection is about 2.4%.

SMILES	DNA FID counter	ANO1 block	UBC13 inh	Apaf1 inhib	ANO1 activ	Apaf-1 inh conf	Rh110 interf inh	others
O=C(Cc1ccccc1)NC1(O)C(=O)c2ccccc2C1=O	0	0	0	85.4	0	69.0	0	Fluor interf inh=0
Cc1ccc(SC2=C(Sc3ccc(C)cc3)C(=O)c3ccccc3C2=O)cc1	0	0	0	64	0	0	0
CC(C)(C)c1cc(C(=O)N/N=C/c2ccc(-c3ccccc3[N+](=O)[O-])o2)n[nH]1	0	0	0	41.9	0	0	0
CCN(CC(=O)Nc1ccc(OC)cc1)C(=O)C1CCN(C(=O)c2ccc(Cl)cc2)CC1	-	-	0	57.5	0	0	0
CN(C1=C(N2CCCCC2)C(=O)c2ccccc2C1=O)c1ccccc1	0	0	0	0	0	-	-
CC(=O)N=Cc1c(C)c(C#N)c(=O)n(C)c1O	0	0	0	43.9	0	0	0
Nc1cccc2cnccc12	0	0	0	66.5	0	0	0
Fc1ccccc1/C=N/Nc1ncnc2ccccc12	0	0	0	0	0	-	-
COc1ccc(Cl)cc1N1C(=NC(=O)C2CCCCC2)SC2CS(=O)(=O)CC21 (stereo not drawn)	0	0	0	0	0	-	-
C[C@H](CO)N1C[C@H](C)[C@@H](CN(C)C(=O)Nc2ccc(C(F)(F)F)cc2)Oc2ccc(NC(=O)NC3CCCCC3)cc2C1=O	-	-	0	0	-	-	-
CCn1c(=O)cc(OCC(=O)NCc2cccs2)c2ccccc21	0	0	0	0	0	-	-
Cc1cccc(N2CCN(C(=O)c3cc4cc(F)ccc4[nH]3)CC2)c1C	0	0	0	42.0	0	0	0
Cc1ccccc1S(=O)(=O)Oc1cccc2c(O)cccc12	0	0	0	0	0	-	-
Cn1c(CN2CCCC2)nc2cc(NC(=O)COc3ccccc3)ccc21	0	0	0	53	0	0	0
O=C(N/N=C/c1ccc(F)cc1)c1ccccc1	0	0	0	0	0	-	-
CC1CCN(C2=C(NS(=O)(=O)c3ccc(Br)cc3)C(=O)c3ccccc3C2=O)CC1	0	0	0	53.9	0	0	0
O=C(Cn1cc2c(n1)CCCC2)NCCCN1CCCC1	0	0	0	41.0	0	0	0
CC1Cc2cc(/C(O)=C3/C(=O)C(=O)N(CCCn4ccnc4)C3c3ccncc3)ccc2O1 (stereo not drawn)	0	0	0	0	0	-	-
Cc1ccc(/C=N/N2C(=S)SC(C)(C)C2N(O)C(=O)Nc2ccc([N+](=O)[O-])cc2)cc1 (stereo not drawn)	0	0	0	0	0	-	-
Cc1cccc(NC(=O)Cc2nc(-c3c[nH]c(C(=O)N4CCCC4)c3)cs2)c1	-	-	0	0	0	-	-
COc1ccccc1-c1nnc(SCC(=O)Nc2ccc(Cl)cc2Cl)o1	0	0	0	0	0	-	-
CC(=O)N1CCOc2ccc(S(=O)(=O)N(C)c3ccc(C)cc3)cc21	0	0	0	40	0	0	0
CCCN(CC1CC1)c1nc(N)c2c(N)nc(OC)cc2c1C#N	0	0	0	93.2	0	0	0
CCC(=O)N(C1=C(NC)C(=O)c2ccccc2C1=O)C(C)C	0	0	0	68.6	0	49.2	0	Fluor interf inh=0
COc1ccc(N2CSC3=C(C#N)C(c4cccc(OC)c4OC)CC(=O)N3C2)cc1 (stereo not drawn)	0	0	0	0	0	-	-
SMILES	DNA FID counter	ANO1 block	UBC13 inh	Apaf1 inhib	ANO1 activ	Apaf-1 inh conf	Rh110 interf inh	others
O=C(Cc1cc(=O)[nH][nH]1)N/N=C/C(Cl)=C/c1ccccc1	0	0	0	49.1!	0	0	0
CC(N=Cc1cccc(O)c1O)c1ccccc1 (stereo not drawn)	0	0	0	71	0	0	0
COc1cc2sc3cc(NCC[C@@H]4CCCN4C)ccc3c(=O)c2cc1OC	-	-	0	55	0	0	0
CN(C(=O)COc1ccc(Cl)cc1Br)C1CCCCC1	0	0	0	0	0	-	-
COc1ccc(-c2noc(-c3ccccc3-c3ccccc3)n2)cc1OC	0	0	0	0	0	-	-
Nc1nc(Sc2c([N+](=O)[O-])cc(C(F)(F)F)cc2[N+](=O)[O-])n[nH]1	0	0	0	0	0	-	-
COc1ccc(CC(=O)N(Cc2ccccc2)c2ccc(C)cc2)cc1S(=O)(=O)N1CCOCC1	-	0	0	43	0	43	0	Fluor interf inh=0
Cc1ccn2cc(CCNC(=O)COc3ccccc3)nc2c1	0	0	0	0	0	-	-
Cc1cccc(CSC(=N)N)c1	0	0	0	0	0	-	-
COc1ccc(-n2nc3c(N4CCC(C(=O)NCCc5ccccc5C)CC4)nnc(C)c3c2C)cc1	0	0	0	0	0	-	-
O=C(N[C@@H](Cc1ccccc1)C(=O)O)c1ccc(C(F)(F)F)cc1	0	0	0	0	0	-	-
Cc1cc2cc(CNC(=O)NC3CCCCC3)ccc2n1C	0	0	0	50.8	0	0	0
CC1Cc2ccccc2N1C(=O)CCS(=O)(=O)c1ccc2c(c1)NC(=O)CS2 (stereo not drawn)	0	0	0	0	0	-	-
COc1ccc([N+](=O)[O-])cc1NS(=O)(=O)c1ccc(Cl)c(C(=O)Nc2sc3c(c2C#N)CCCCC3)c1	0	0	0	0	-	-	-
CCCN(CC(=O)Nc1ccccc1C)C(=O)C1CCCN(C(=O)c2ccc(Cl)cc2)C1 (stereo not drawn)	-	-	0	48.4	0	0	0
Cn1c(Cc2ccc3c(c2)OCO3)nnc1SCC(=O)NC1CCCC1	0	0	0	0	-	-	-
COCCCNC(=O)c1c(N)n(-c2ccccc2)c2nc3ccccc3nc12	0	0	0	83.6	0	0	0
O=C(CN1C(=O)/C(=C/c2ccc(C(F)(F)F)cc2)Sc2ccccc21)NCCCN1CCOCC1	0	0	0	0	0	-	-
COc1ccc(Nc2cccc3ccccc23)cc1	-	0	0	0	0	-	-
Cc1cc(=O)[nH]c2c1c(C)nn2-c1ccccc1	0	0	0	0	0	-	-
O=C1C(NS(=O)(=O)c2ccccc2)=C(N2CCN(c3ccc(F)cc3)CC2)C(=O)c2ccccc21	0	0	0	0	0	-	-
NC(=O)[C@H](Cc1cc2ccccc2s1)NC(=O)[C@@H]1CC2(CC(c3cccc(NC(=O)[C@@H]4CCC(=O)N4)c3)=NO2)CN1C(=O)/C=C/c1c(F)cccc1Cl (stereo partly drawn)	0	0	0	46.9	0	0	0
O=C1/C(=C/Nc2ccc3c(c2)OCO3)CCc2ccccc21	0	0	0	45.0	0	0	0
Cc1cc(=O)c2cccc(Br)c2[nH]1	0	0	0	0	0	-	-
CC(C)NC[C@@H](O)c1ccc(O)c(O)c1	0	0	0	43	0	0	0

Screening results from PubChem BioAssay.
